Laboratory results reported in ChEMBL document CHEMBL3259656, “Discovery of AZD3199, An Inhaled Ultralong Acting β2 Receptor Agonist with Rapid Onset of Action” (ACS Med Chem Lett, 2014).
Values belong to the compound of their own block, whether it stands above or below them. The source made the active and inactive calls. The calls are words filed in the database; no cut-off is given here.

Assays:
[1] = molecular target: Beta-2 adrenergic receptor (Homo sapiens, UniProt P07550); assay: Agonist activity at human beta-2 adrenergic receptor expressed in human H292 cells assessed as accumulation of intracellular cAMP after 1 hr by AlphaScreen assay; type: functional, cell-based
D(2) dopamine receptor [2] = molecular target: T1, D(2) dopamine receptor (Homo sapiens, UniProt P14416); assay: Agonist activity at human recombinant dopamine D2S receptor expressed in HEK cells by GTPgammaS binding assay; type: functional, HEK293
Cavia porcellus [3] = assay: Bronchoprotective activity in guinea pig assessed as inhibition of histamine-induced bronchoconstriction at ED80 administered intratracheally after 4 to 24 hrs relative to control; type: functional, organism-based
In short: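 Guinea pigs received a single intratracheal dose of agonist. Histamine-induced bronchoconstriction was measured at several time points after dosing, up to 24 h. Bronchoprotection was expressed as inhibition relative to control animals.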

[4] = molecular target: T2, Alpha-1D adrenergic receptor (Homo sapiens) (UniProt P25100); assay: Agonist activity at human recombinant alpha-1D adrenergic receptor expressed in HEK cells assessed as intracellular calcium response; details: HEK293
T2 sequence (whole entry): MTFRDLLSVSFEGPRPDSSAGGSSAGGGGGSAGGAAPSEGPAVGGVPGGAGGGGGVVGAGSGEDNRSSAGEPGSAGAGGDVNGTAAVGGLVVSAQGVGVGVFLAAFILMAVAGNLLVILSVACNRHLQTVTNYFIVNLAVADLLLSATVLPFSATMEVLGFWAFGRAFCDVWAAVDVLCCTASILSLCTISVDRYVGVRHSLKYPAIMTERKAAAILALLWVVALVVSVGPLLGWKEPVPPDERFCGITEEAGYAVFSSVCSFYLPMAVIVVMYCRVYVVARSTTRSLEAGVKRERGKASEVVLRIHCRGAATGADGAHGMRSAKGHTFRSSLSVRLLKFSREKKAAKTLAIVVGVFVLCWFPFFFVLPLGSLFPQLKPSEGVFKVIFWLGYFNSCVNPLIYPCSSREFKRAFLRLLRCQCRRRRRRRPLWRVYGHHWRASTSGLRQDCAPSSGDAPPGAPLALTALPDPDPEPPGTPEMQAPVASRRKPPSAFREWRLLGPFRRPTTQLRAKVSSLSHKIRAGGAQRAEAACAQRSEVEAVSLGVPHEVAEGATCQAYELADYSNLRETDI

[5] = molecular target: Beta-2 adrenergic receptor (Mus musculus) (UniProt P18762); assay: Agonist activity at mouse recombinant beta-2 adrenergic receptor assessed as cAMP accumulation by cell-based assay; type: functional
[6] = Intrinsic clearance in rat measured per million cells; type: ADME
[7] = Terminal half life in iv dosed rat; type: ADME, organism-based; details: in vivo, read-out: beta t1/2 (converted)
[8] = molecular target: Beta-2 adrenergic receptor (Mus musculus) (UniProt P18762); assay: Intrinsic activity at mouse recombinant beta-2 adrenergic receptor
Oryctolagus cuniculus [9] = species: Oryctolagus cuniculus; assay: Intrinsic activity at rabbit recombinant beta-2 adrenergic receptor
[10] = Terminal half life in iv dosed dog; type: ADME, organism-based, Canis lupus familiaris; details: in vivo, read-out: beta t1/2 (converted)
[11] = molecular target: Beta-2 adrenergic receptor (Canis lupus familiaris) (UniProt P54833); assay: Agonist activity at dog recombinant beta-2 adrenergic receptor assessed as cAMP accumulation by cell-based assay; type: functional
Cavia porcellus [12] = assay: Bronchoprotective activity in guinea pig assessed as inhibition of histamine-induced bronchoconstriction administered intratracheally after 2 hrs; type: functional; details: inhaled or nasal
[13] = molecular target: Beta-2 adrenergic receptor (Rattus norvegicus) (UniProt P10608); assay: Intrinsic activity at beta-2 adrenergic receptor in rat C6 cells; type: cell-based
[14] = Oral bioavailability in dog; type: ADME, organism-based, Canis lupus familiaris; details: in vivo
[15] = Apparent volume of distribution in iv dosed rat; type: ADME, organism-based; details: in vivo, read-out: Vz
[16] = Oral bioavailability in rat; type: ADME, organism-based; details: in vivo
[17] = Terminal half life in iv dosed guinea pig; type: ADME, organism-based, Cavia porcellus; details: in vivo, read-out: beta t1/2 (converted)
Cavia porcellus [18] = assay: Toxicity in iv dosed guinea pig assessed as change in plasma potassium level up to 60 mins; type: organism-based; details: in vivo, 1 h
D(2) dopamine receptor [19] = molecular target: T1, D(2) dopamine receptor; assay: Partial agonist activity at human recombinant dopamine D2S receptor expressed in HEK cells by GTPgammaS binding assay; type: functional, cell-based; details: HEK293
[20] = molecular target: Beta-2 adrenergic receptor (Rattus norvegicus) (UniProt P10608); assay: Agonist activity at beta-2 adrenergic receptor in rat C6 cells assessed as cAMP accumulation; type: functional, cell-based
Oryctolagus cuniculus [21] = species: Oryctolagus cuniculus; assay: Agonist activity at rabbit recombinant beta-2 adrenergic receptor assessed as cAMP accumulation by cell-based assay
[22] = molecular target: Beta-2 adrenergic receptor (Canis lupus familiaris) (UniProt P54833); assay: Intrinsic activity at dog recombinant beta-2 adrenergic receptor
Cavia porcellus [23] = assay: Bronchoprotective activity in guinea pig assessed as inhibition of histamine-induced bronchoconstriction administered intratracheally after 2 hrs in presence of propanolol; type: functional, organism-based
In short: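 In the guinea pig histamine-induced bronchoconstriction model, propranolol was given at 1 mg/kg i.v. to check that the bronchoprotection was mediated through β2 receptors.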

Cavia porcellus [24] = assay: Bronchoprotective activity in guinea pig assessed as inhibition of histamine-induced bronchoconstriction at ED80 administered intratracheally after 24 hrs relative to control; type: functional
In short: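 Guinea pigs received a single intratracheal dose, set from a dose–response in the same histamine-induced bronchoconstriction model. Histamine challenge was given at several times after dosing, and inhibition of bronchoconstriction was measured. Bronchoprotection at 24 h was expressed relative to control animals.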

[25] = Apparent volume of distribution in iv dosed guinea pig; type: ADME, organism-based, Cavia porcellus; details: in vivo, read-out: Vz
[26] = Apparent volume of distribution in iv dosed dog; type: ADME, organism-based, Canis lupus familiaris; details: in vivo, read-out: Vz
[27] = molecular target: Beta-2 adrenergic receptor (Cavia porcellus) (UniProt Q8K4Z4); details: Trachea
Beta-2 adrenergic receptor (Cavia porcellus), sequence (Q8K4Z4 whole entry, looked up): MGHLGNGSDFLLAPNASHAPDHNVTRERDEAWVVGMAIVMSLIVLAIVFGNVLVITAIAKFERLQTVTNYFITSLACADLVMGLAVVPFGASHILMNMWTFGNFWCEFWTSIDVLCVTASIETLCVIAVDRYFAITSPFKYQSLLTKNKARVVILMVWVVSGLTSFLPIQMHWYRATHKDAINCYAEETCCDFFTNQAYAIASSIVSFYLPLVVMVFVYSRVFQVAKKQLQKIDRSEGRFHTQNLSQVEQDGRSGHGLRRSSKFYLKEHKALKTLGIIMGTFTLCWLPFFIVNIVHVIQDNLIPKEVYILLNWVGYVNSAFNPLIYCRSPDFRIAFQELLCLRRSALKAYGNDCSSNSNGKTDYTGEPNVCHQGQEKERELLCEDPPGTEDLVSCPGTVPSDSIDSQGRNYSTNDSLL

Beta-2 adrenergic receptor, sequence (P07550 whole entry): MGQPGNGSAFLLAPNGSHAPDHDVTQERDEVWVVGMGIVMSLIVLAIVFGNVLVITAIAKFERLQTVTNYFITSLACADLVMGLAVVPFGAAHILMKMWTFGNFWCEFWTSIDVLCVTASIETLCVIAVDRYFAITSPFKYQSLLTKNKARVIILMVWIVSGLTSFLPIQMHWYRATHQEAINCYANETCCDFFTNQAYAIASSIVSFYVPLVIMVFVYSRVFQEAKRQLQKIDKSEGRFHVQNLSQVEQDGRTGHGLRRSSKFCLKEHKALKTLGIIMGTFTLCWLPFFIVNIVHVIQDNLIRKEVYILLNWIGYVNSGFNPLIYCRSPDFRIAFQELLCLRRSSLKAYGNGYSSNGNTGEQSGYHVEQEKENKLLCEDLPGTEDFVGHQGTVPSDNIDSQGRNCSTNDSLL
Beta-2 adrenergic receptor (Mus musculus), sequence (P18762 whole entry, looked up): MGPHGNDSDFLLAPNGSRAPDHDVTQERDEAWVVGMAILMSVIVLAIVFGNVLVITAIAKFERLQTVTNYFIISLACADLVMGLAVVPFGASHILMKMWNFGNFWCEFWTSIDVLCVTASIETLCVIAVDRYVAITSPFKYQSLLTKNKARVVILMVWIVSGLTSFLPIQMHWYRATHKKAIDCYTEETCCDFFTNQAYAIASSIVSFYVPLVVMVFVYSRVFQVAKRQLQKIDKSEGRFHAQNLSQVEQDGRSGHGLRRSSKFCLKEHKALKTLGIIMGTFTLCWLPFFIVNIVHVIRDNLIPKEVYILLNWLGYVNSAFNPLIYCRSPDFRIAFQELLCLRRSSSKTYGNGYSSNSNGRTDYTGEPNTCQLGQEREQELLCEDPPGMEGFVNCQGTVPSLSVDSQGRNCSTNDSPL
Beta-2 adrenergic receptor (Canis lupus familiaris), sequence (P54833 whole entry, looked up): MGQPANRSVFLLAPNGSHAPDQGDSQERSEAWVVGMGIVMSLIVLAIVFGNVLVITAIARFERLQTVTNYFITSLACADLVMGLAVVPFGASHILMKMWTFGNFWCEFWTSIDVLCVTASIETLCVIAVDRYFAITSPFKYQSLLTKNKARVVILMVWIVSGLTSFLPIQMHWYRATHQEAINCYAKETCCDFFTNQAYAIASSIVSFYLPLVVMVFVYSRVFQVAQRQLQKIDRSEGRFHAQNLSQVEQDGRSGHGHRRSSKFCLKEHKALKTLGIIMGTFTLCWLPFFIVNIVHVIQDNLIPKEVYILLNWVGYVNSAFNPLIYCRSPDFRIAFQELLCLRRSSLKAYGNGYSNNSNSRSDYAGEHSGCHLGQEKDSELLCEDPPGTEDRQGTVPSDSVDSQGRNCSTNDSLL
T1 sequence (P14416 whole entry): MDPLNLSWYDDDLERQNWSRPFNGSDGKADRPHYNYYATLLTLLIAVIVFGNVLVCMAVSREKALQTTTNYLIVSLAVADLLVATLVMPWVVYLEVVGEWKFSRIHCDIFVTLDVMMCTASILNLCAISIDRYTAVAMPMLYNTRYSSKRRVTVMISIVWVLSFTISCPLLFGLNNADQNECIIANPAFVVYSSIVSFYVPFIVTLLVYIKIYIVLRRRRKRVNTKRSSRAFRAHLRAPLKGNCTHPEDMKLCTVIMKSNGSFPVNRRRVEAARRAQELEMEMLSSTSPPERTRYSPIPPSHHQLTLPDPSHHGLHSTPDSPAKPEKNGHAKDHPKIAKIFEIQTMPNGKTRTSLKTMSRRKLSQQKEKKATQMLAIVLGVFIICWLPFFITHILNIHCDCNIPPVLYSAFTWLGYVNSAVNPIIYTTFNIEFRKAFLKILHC
Beta-2 adrenergic receptor (Rattus norvegicus), sequence (P10608 whole entry, looked up): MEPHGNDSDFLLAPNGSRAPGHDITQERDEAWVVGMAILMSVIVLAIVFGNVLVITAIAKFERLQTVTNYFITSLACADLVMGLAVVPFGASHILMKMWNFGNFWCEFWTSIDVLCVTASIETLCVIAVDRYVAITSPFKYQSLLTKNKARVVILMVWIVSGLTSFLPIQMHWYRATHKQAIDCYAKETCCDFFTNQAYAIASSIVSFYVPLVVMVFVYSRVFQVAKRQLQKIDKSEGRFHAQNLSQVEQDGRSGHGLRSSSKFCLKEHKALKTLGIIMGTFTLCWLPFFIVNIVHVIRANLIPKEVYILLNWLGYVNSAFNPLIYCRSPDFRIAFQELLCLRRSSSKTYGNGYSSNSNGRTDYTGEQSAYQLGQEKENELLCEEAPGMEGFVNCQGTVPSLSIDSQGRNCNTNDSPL

SMILES: O=c1[nH]c2c(O)ccc(CCNCCS(=O)(=O)CCCOCCc3ccccc3)c2s1 [SIBENADET]
- EC50 (D(2) dopamine receptor [2]): 2 nM

SMILES: CN(C)CCN(CCNCCc1ccc(O)c2[nH]c(=O)sc12)C(=O)CCOCCc1ccccc1
- EC50 [1]: 6.31 nM

SMILES: OCc1cc(C(O)CNCCCCCCOCCCCc2ccccc2)ccc1O (stereo unspecified)
- inhibition (Cavia porcellus [3]): Active

SMILES: NCCCN(CCNCCc1ccc(O)c2[nH]c(=O)sc12)C(=O)CCOCCc1ccccc1
- EC50 [1]: 316 nM

SMILES: CCN(C)CCCN(CCNCCc1ccc(O)c2[nH]c(=O)sc12)C(=O)CCOCCc1cccc(Cl)c1
- EC50 [1]: 10 nM

SMILES: CC(C)(C)NCC(O)c1ccc(O)c(CO)c1 (stereo unspecified) [ALBUTEROL]
- Activity (Cavia porcellus [18]): Toxic

Continued, in another order:

- EC50 [1]: 7.94 nM
SMILES: CCN(CC)CCN(CCNCCc1ccc(O)c2[nH]c(=O)sc12)C(=O)CCOCCc1cccc(OC)c1

- EC50 [1]: 12.6 nM
SMILES: O=C(CCOCCc1cccc(Cl)c1)N(CCNCCc1ccc(O)c2[nH]c(=O)sc12)CCN1CCCCC1

- Activity [4]: inactive
- Activity [5]: Active
- hepatocyte CLint [6]: 105 µL/min/1e6 cells
- half-life [7]: 11 h
- Activity [8]: Active
- Activity (Oryctolagus cuniculus [9]): Active
- half-life [10]: 18 h
- Activity [11]: Active
- Activity [13]: Active
- bioavailability [14]: < 2%
- Vd [15]: 23 L/kg
- bioavailability [16]: < 2%
- half-life [17]: 17 h
- Activity (D(2) dopamine receptor [19]): Active
- Activity [20]: Active
- Activity [22]: Active
- Vd [25]: 22 L/kg
- Vd [26]: 17 L/kg
SMILES: Br.CCN(CC)CCN(CCNCCc1ccc(O)c2[nH]c(=O)sc12)C(=O)CCOCCc1cccc2ccccc12
- ED80 (Cavia porcellus [12]): 0.027 mg/kg
- Activity (Cavia porcellus [18]): Toxic
- Activity (Oryctolagus cuniculus [21]): Active
- Activity (Cavia porcellus [23]): inactive
- inhibition (INH) (Cavia porcellus [24]): 58%

- EC50 [1]: 6.31 nM
SMILES: CCN(CC)CCN(CCNCCc1ccc(O)c2[nH]c(=O)sc12)C(=O)CCOCCc1cccc(Cl)c1

- EC50 [1]: 7.94 nM
SMILES: CN(CCCN(CCNCCc1ccc(O)c2[nH]c(=O)sc12)C(=O)CCOCCc1cccc(Cl)c1)C1CC1

- EC50 [1]: 15.8 nM
SMILES: CN(C)CCCN(CCNCCc1ccc(O)c2[nH]c(=O)sc12)C(=O)CCOCCc1ccccc1

- pA50 [27]: 7.7
SMILES: CCc1cc2c(cc1CC)CC(NC[C@H](O)c1ccc(O)c3[nH]c(=O)ccc13)C2

- EC50 [1]: 5.01 nM
SMILES: CC(C)N(C)CCCN(CCNCCc1ccc(O)c2[nH]c(=O)sc12)C(=O)CCOCCc1cccc(Cl)c1
